# What was measured:
# [1] = Inhibition of refolded MDH (unknown origin) preincubated with Escherichia coli GroEL/GroES for 45 mins in absence of compound followed by compound addition and measured for 20 to 35 mins by spectrometric analysis
# Enterococcus faecium = assay: Antibacterial activity against Enterococcus faecium ATCC 19434 after 24 hrs by bacterial proliferation assay; format: functional, organism-based; conditions: ATCC 19434, 24 h
# HSP60/HSP10 = HSP60/HSP10 (Homo sapiens, UniProt P10809); assay: Inhibition of human N-terminal octa-His-tagged HSP60 expressed in Escherichia coli Rosetta(DE3) pLysS/human HSP10 expressed in Escherichia coli Rosetta(DE3) assessed as reduction in HSP60/HSP10-mediated denatured MDH refolding after 40 to 60 mins by spectrometric analysis
# Method in brief: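 Human HSP60/10 refolding of denatured MDH, run the same way as the GroEL/ES-dMDH assay. A binary complex of chaperonin and denatured MDH is formed, and refolding is started with ATP and HSP10. MDH activity is the read-out. DMSO is the negative control. IC50 values from replicate curves are log-averaged after ROUT outlier screening.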
# Pseudomonas aeruginosa = assay: Antibacterial activity against Pseudomonas aeruginosa ATCC 10145 after 24 hrs by bacterial proliferation assay; format: functional, organism-based; conditions: ATCC 10145, 24 h
# Method in brief: (§1)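 Bacterial growth inhibition in liquid culture. The highest concentration tested was 100 µM. The mean was back-calculated from the average log value. Values above the top concentration were set 0.1 log unit higher.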
# E. coli GroEL/ES [2] = target: T1, E. coli GroEL/ES (Escherichia coli, UniProt P0A6F5); assay: Inhibition of Escherichia coli GroEL expressed in Escherichia coli DH5alpha/Escherichia coli GroES expressed in Escherichia coli BL21 (DE3) assessed as reduction in GroEL/GroES-mediated denatured MDH refolding after 20 to 40 mins by spectrometric analysis
# Method in brief: (§2)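 Uses E. coli GroEL/ES with a denatured MDH or rhodanese reporter. GroEL first forms a binary complex with the denatured reporter. Refolding is started by adding ATP and GroES, then reporter enzyme activity is read. DMSO is the negative control. IC50 values from replicate curves are log-averaged after ROUT outlier screening.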
# [3] = target: T2, Thiosulfate sulfurtransferase (Homo sapiens, UniProt Q16762); assay: Inhibition of refolded rhodanese (unknown origin) preincubated with Escherichia coli GroEL/GroES for 60 mins in absence of compound followed by compound addition by spectrometric analysis
# T2 sequence (Q16762 whole entry): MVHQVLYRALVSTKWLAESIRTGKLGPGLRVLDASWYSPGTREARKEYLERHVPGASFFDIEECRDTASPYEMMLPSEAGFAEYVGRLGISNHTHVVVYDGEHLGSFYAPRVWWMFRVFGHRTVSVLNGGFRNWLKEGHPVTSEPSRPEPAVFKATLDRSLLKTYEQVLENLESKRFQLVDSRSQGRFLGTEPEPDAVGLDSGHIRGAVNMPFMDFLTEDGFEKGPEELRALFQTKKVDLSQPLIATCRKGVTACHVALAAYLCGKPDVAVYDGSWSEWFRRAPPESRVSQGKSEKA
# Klebsiella pneumoniae = assay: Antibacterial activity against Klebsiella pneumoniae ATCC 13883 after 6 to 8 hrs by bacterial proliferation assay; format: functional, organism-based; method in brief: as §1
# Staphylococcus aureus [4] = assay: Antibacterial activity against methicillin-resistant Staphylococcus aureus ATCC BAA-44 after 6 to 8 hrs by bacterial proliferation assay; format: functional, organism-based; conditions: Staphylococcus aureus, ATCC BAA-44
# Staphylococcus aureus [5] = assay: Bactericidal activity against planktonic growth of Staphylococcus aureus Rosenbach ATCC 25923 preincubated for 24 hrs followed by compound wash out and measured after 24 hrs; format: functional, organism-based
# Enterobacter cloacae = assay: Antibacterial activity against Enterobacter cloacae subsp. cloacae ATCC 13047 after 24 hrs by bacterial proliferation assay; format: functional, organism-based; conditions: subsp. cloacae ATCC 13047, 24 h; method in brief: as §1
# [6] = Cytotoxicity against human THLE3 cells assessed as reduction in cell viability after 48 hrs by Alamar Blue reporter assay; conditions: 48 h
# E. coli GroEL/ES [7] = target: T1, E. coli GroEL/ES; assay: Inhibition of Escherichia coli GroEL expressed in Escherichia coli DH5alpha/Escherichia coli GroES expressed in Escherichia coli BL21 (DE3) assessed as reduction in GroEL/GroES-mediated denatured rhodanese refolding after 45 mins by spectrometric analysis; method in brief: as §2
# Staphylococcus aureus [8] = assay: Ratio of EC50 for bactericidal activity against Staphylococcus aureus Rosenbach ATCC 25923 in biofilms to EC50 for planktonic growth of Staphylococcus aureus Rosenbach ATCC 25923; format: functional
# Staphylococcus aureus [9] = assay: Antibacterial activity against Staphylococcus aureus ATCC 25923 after 6 to 8 hrs by bacterial proliferation assay; format: functional, organism-based
# Acinetobacter baumannii = assay: Antibacterial activity against Acinetobacter baumannii ATCC 19606 after 24 hrs by bacterial proliferation assay; format: functional, organism-based; conditions: ATCC 19606 = CIP 70.34 = JCM 6841, 24 h; method in brief: as §1
# Staphylococcus aureus [10] = assay: Bactericidal activity against Staphylococcus aureus Rosenbach ATCC 25923 in biofilms preincubated for 24 hrs followed by compound wash out and measured after 24 hrs; format: functional, organism-based
# Method in brief: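 ATCC 25923 preculture (TSB + 0.5% glucose, OD600 0.01) grown stagnant 24 h at 37°C to form biofilm, without compound. Wells washed 3× with PBS, then fresh TSB added with compound (100 µM–46 nM, 3-fold, DMSO) for 24 h at 37°C. Washed again, then recovered in fresh TSB 24 h at 37°C.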
# Staphylococcus aureus [11] = assay: Antibiofilm activity against Staphylococcus aureus Rosenbach ATCC 25923 after 24 hrs by crystal-violet based UV-Vis spectroscopy; format: functional, organism-based; conditions: Rosenbach ATCC 25923, 24 h
# Method in brief: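 ATCC 25923 colony grown overnight in TSB at 37°C with shaking, precultured 1 h in TSB + 0.5% glucose, then diluted to OD600 0.01. Incubated stagnant at 37°C for 24 h with compound (100 µM–46 nM, 3-fold, DMSO), alongside bacteria-free baseline plates. Wells washed, crystal violet stained 15 min, developed in MeOH:AcOH:H2O, A595.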
# HEK293 = assay: Cytotoxicity against HEK293 cells assessed as reduction in cell viability after 48 hrs by Alamar Blue reporter assay; conditions: human, hek293, 48 h
# [12] = Therapeutic index, ratio of CC50 for human THLE3 cells to EC50 for methicillin-resistant Staphylococcus aureus ATCC BAA-44; format: toxicity; conditions: read-out: Ratio CC50/EC50
# Method in brief: (§3)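 Ratio of human-cell CC50 to MRSA (ATCC BAA-44) EC50. […] EC50 comes from inhibition of MRSA proliferation in liquid culture. Replicate values were log-transformed, screened for outliers (ROUT, Q 10%), then averaged and back-calculated. Values above 100 µM were entered as 126 µM.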
# [13] = Therapeutic index, ratio of CC50 for HEK293 cells to EC50 for methicillin-resistant Staphylococcus aureus ATCC BAA-44; format: toxicity; conditions: human, read-out: Ratio CC50/EC50; method in brief: as §3
# T1 sequence (P0A6F5 whole entry, looked up): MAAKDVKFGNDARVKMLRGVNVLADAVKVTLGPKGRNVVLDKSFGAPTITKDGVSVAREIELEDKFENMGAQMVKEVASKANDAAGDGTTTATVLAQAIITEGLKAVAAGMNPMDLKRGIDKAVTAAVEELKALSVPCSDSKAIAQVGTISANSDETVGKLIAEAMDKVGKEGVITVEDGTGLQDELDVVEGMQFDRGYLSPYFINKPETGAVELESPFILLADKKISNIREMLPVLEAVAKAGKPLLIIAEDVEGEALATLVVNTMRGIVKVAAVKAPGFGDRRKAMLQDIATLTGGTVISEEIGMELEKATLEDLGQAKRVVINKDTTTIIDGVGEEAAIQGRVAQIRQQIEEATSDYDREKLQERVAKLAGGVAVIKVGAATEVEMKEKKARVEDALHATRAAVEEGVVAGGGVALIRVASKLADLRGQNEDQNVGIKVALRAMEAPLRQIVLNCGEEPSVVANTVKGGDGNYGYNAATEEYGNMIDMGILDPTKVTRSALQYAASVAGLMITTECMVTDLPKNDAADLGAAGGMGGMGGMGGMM
# Chain of HSP60/HSP10 (P10809 whole entry): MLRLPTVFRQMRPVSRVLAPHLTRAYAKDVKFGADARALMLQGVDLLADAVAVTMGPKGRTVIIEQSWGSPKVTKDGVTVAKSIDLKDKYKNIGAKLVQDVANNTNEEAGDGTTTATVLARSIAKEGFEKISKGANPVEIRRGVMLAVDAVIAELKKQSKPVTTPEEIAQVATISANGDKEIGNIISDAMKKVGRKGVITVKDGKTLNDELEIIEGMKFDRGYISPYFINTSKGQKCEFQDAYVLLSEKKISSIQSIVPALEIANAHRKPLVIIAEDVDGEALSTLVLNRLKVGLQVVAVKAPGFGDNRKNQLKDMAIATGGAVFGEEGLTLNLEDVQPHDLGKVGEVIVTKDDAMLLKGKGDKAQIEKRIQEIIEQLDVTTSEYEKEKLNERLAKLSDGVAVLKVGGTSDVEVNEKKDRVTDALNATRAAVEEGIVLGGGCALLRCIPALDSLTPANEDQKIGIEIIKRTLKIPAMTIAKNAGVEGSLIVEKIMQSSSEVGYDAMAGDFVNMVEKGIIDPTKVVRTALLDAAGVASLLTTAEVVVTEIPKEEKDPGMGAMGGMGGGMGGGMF
# Chain of HSP60/HSP10 (P61604 whole entry, further chain): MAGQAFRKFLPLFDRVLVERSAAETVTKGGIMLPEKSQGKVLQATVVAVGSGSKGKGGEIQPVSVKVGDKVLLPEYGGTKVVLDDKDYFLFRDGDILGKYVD
SMILES,IC50 [1] [µM],EC50 (Enterococcus faecium) [µM],IC50 (HSP60/HSP10) [µM],EC50 (Pseudomonas aeruginosa) [µM],IC50 (E. coli GroEL/ES [2]) [µM],IC50 [3] [µM],EC50 (Klebsiella pneumoniae) [µM],EC50 (Staphylococcus aureus [4]) [µM],EC50 (Staphylococcus aureus [5]) [µM],EC50 (Enterobacter cloacae) [µM],CC50 [6] [µM],IC50 (E. coli GroEL/ES [7]) [µM],Ratio EC50 (Staphylococcus aureus [8]),EC50 (Staphylococcus aureus [9]) [µM],EC50 (Acinetobacter baumannii) [µM],EC50 (Staphylococcus aureus [10]) [µM],EC50 (Staphylococcus aureus [11]) [µM],CC50 (HEK293) [µM],selectivity ratio [12],selectivity ratio [13]
O=C(Nc1ccc(Sc2nc3ccccc3s2)cc1)c1ccccc1O,> 63,67,> 100,> 100,40,> 100,> 100,0.41,0.2,> 100,33,87,5 - 15,0.2,> 100,2,0.91,74,–,–
O=C(Nc1ccc(Sc2nc3ccccc3s2)c(Cl)c1)c1cccc(Br)c1O,> 63,24,–,> 100,9.5,> 100,> 100,0.71,0.45,> 100,19,3.8,5 - 15,0.45,2.9,5.6,1,64,–,–
O=C(Nc1ccccc1)c1cc(Br)cc(Br)c1O [METABROMSALAN],51,> 100,–,> 100,61,> 100,> 100,2,–,> 100,25,> 100,–,1.2,> 100,–,–,34,> 50,> 50
CN[C@H](CC(C)C)C(=O)N[C@H]1C(=O)N[C@@H](CC(N)=O)C(=O)N[C@H]2C(=O)N[C@H]3C(=O)N[C@H](C(=O)N[C@H](C(=O)O)c4cc(O)cc(O)c4-c4cc3ccc4O)[C@H](O)c3ccc(c(Cl)c3)Oc3cc2cc(c3O[C@@H]2O[C@H](CO)[C@@H](O)[C@H](O)[C@H]2O[C@H]2C[C@](C)(N)[C@H](O)[C@H](C)O2)Oc2ccc(cc2Cl)[C@H]1O [VANCOMYCIN],> 63,0.6,> 100,> 100,> 100,> 100,> 100,0.52,0.67,> 100,> 100,> 100,–,0.67,> 100,> 100,0.54,> 100,–,–
O=C(Nc1cccc(Cl)c1)c1cc(Br)cc(Br)c1O,27,73,–,> 100,24,> 100,95,1.1,–,78,9.2,47,–,0.66,46,–,–,18,> 50,> 50
COc1ccccc1C(=O)Nc1ccc(Sc2nc3ccccc3s2)cc1,> 63,> 100,> 100,> 100,> 100,> 100,> 100,> 100,–,> 100,> 100,> 100,–,> 100,> 100,–,–,> 100,–,–
O=C(Nc1ccccc1)c1ccccc1O [SALICYLANILIDE],> 63,> 100,> 100,> 100,> 100,> 100,> 100,51,–,> 100,68,> 100,–,28,> 100,–,–,> 100,–,–
O=C(Nc1ccc(Sc2nc3ccccc3s2)c(Cl)c1)c1ccccc1,> 63,> 100,> 100,> 100,> 100,> 100,> 100,> 100,–,> 100,82,> 100,–,43,> 100,–,–,90,–,–
COc1ccccc1C(=O)Nc1cccc(Cl)c1,> 63,> 100,> 100,> 100,> 100,> 100,> 100,> 100,–,> 100,> 100,> 100,–,> 100,> 100,–,–,> 100,–,–

# Source: ChEMBL document CHEMBL4266041, “Hydroxybiphenylamide GroEL/ES Inhibitors Are Potent Antibacterials against Planktonic and Biofilm Forms of Staphylococcus aureus” (J Med Chem, 2018)
